# Calls of active or inactive are those of the source. The rule behind the calls is not given here.
# Experiments:
# HT-29 = experiment: Cytotoxicity against human HT-29 cells after 72 hrs by CellTiter 96 Aqueous One Solution reagent based assay; format: functional, cell-based; conditions: HT-29, 72 h
# OVCAR-3 = experiment: Cytotoxicity against human OVCAR3 cells after 72 hrs by CellTiter 96 Aqueous One Solution reagent based assay; format: functional, cell-based; conditions: OVCAR-3, 72 h
# MDA-MB-231 = experiment: Cytotoxicity against human MDA-MB-231 cells after 72 hrs by CellTiter 96 Aqueous One Solution reagent based assay; format: functional, cell-based; conditions: MDA-MB-231, 72 h
# MDA-MB-435 = experiment: Cytotoxicity against human MDA-MB-435 cells after 72 hrs by CellTiter 96 Aqueous One Solution reagent based assay; format: functional, cell-based; conditions: MDA-MB-435, 72 h
# NCI-H1299 = experiment: Inhibition of glucose transporter in human NCI-H1299 cells assessed as reduction in [3H]2-deoxy-D-glucose uptake at 30 uM preincubated for 15 mins followed by [3H]2-deoxy-D-glucose addition and measured after 40 mins by liquid scintillation counting method; format: cell-based
# Summary of the method: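 H1299 NSCLC cells (maintained in DMEM, 25 mM glucose, 10% FBS) serum-starved 1.5 h in FBS-free DMEM, then 30 min in glucose-free KRP buffer. Compound at 30 μM final, 15 min; uptake started with 37 MBq/L 2-deoxy-D-[3H]glucose plus 1 mM glucose (final), 40 min. Stopped with PBS, lysate radioactivity counted. Vehicle negative control, WZB117 positive control; n = 3, Student's t-test versus vehicle.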
# [1] = Inhibition of porcine cortex Na+/K+-ATPase using ATP as substrate after 15 mins by ADP-Glo Reagent based method; design: species or system Sus scrofa
# Summary of the method: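 Enzyme from porcine cerebral cortex in assay buffer, preincubated with compound in DMSO or DMSO alone; ATP added, 15 min reaction. ADP formed was quantified luminescently: 40 min with ADP-Glo reagent, then 60 min with detection reagent (luciferin/luciferase). Concentration-response over a range of concentrations; IC50 derived; triplicate, three independent experiments.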
SMILES,IC50 (HT-29),IC50 (OVCAR-3),IC50 (MDA-MB-231),IC50 (MDA-MB-435),Activity (NCI-H1299),IC50 [1]
C[C@]12CC[C@H](O)C[C@H]1CC[C@@H]1[C@@H]2C[C@@H](O)[C@]2(C)[C@@H](C3=CC(=O)OC3)CC[C@]12O [DIGOXIGENIN],3.6 µM,2.4 µM,3.2 µM,0.9 µM,,
C[C@]12[C@H](O)CC3=C(CC[C@@H]4C[C@@H](O)CC[C@]34C)[C@H]1CC[C@@H]2C1=CC(=O)OC1,> 10 µM,> 10 µM,> 10 µM,> 10 µM,,
CC(=O)O[C@H]1[C@@H](OC(C)=O)C[C@H](O[C@H]2[C@@H](OC(C)=O)C[C@H](O[C@H]3[C@@H](OC(C)=O)C[C@H](O[C@H]4CC[C@@]5(C)[C@H](CC[C@@H]6[C@@H]5C[C@@H](OC(C)=O)[C@]5(C)[C@@H](C7=CC(=O)OC7)CC[C@]65O)C4)O[C@@H]3C)O[C@@H]2C)O[C@@H]1C,> 10 µM,8.2 µM,> 10 µM,> 10 µM,,
C[C@H]1O[C@@H](O[C@H]2[C@@H](O)C[C@H](O[C@H]3[C@@H](O)C[C@H](O[C@H]4CC[C@@]5(C)[C@H](CC[C@@H]6[C@@H]5C[C@@H](O)[C@]5(C)[C@@H](C7=CC(=O)OC7)CC[C@]65O)C4)O[C@@H]3C)O[C@@H]2C)C[C@H](O)[C@@H]1O [DIGOXIN],0.28 µM,,0.31 µM,0.17 µM,inactive,0.23 µM
C[C@H]1O[C@@H](O[C@H]2[C@@H](O)C[C@H](O[C@H]3[C@@H](O)C[C@H](O[C@H]4CC[C@@]5(C)[C@H](CC[C@@H]6[C@@H]5C[C@@H](O)[C@]5(C)[C@H]([C@@H]7CC(=O)O[C@@H]7O)CC[C@]65O)C4)O[C@@H]3C)O[C@@H]2C)C[C@H](O)[C@@H]1O,> 10 µM,> 10 µM,> 10 µM,> 10 µM,,160 µM
CC(=O)O[C@H]1[C@@H](OC(C)=O)C[C@H](O[C@H]2[C@@H](O)C[C@H](O[C@H]3[C@@H](O)C[C@H](O[C@H]4CC[C@@]5(C)[C@H](CC[C@@H]6[C@@H]5C[C@@H](OC(C)=O)[C@]5(C)[C@@H](C7=CC(=O)OC7)CC[C@]65O)C4)O[C@@H]3C)O[C@@H]2C)O[C@@H]1C,> 10 µM,6.2 µM,> 10 µM,> 10 µM,,

# From ChEMBL document CHEMBL4613252 (J Nat Prod, 2020)
